Data as given in ChEMBL document CHEMBL1145986, “Dual protein farnesyltransferase-geranylgeranyltransferase-I inhibitors as potential cancer chemotherapeutic agents” (J Med Chem, 2003).

Assays:
[1] = molecular target: T1, Protein farnesyltransferase (Homo sapiens, UniProt P49354+P49356); assay: Concentration required to inhibit recombinant human farnesyltransferase (FTase) catalyzed incorporation of [3H]FPP into recombinant Ras-CVIM.; assay type: protein-complex assay
[2] = molecular target: T2, Geranylgeranyl transferase type I (Homo sapiens, UniProt P49354+P53609); assay: Concentration required to inhibit recombinant human geranylgeranyl transferase type I (GGTase-I) catalyzed incorporation of [3H]GGPP to the C-terminus of human K-Ras.; assay type: protein-complex assay
Procedure, shortened: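 Human GGTase-I transferring [3H]GGPP onto a biotinylated peptide matching the human K-Ras C-terminus. IC50 is the concentration giving 50% inhibition of incorporation. For the GGPP-competition check, IC50 was also determined at 20, 100 and 500 nM GGPP. Data with n > 2 are given as mean ± SEM.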

[3] = molecular target: T1, Protein farnesyltransferase; assay: Inhibition of hDJ2 protein farnesylation; assay type: functional
Procedure, shortened: (§1)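 PSN-1 pancreatic carcinoma cells were exposed to inhibitor for 24 h. Lysates were run on SDS-PAGE and Western blotted with antibodies to hDJ2, Rap1a or K-Ras. Unprocessed and prenylated forms were told apart by their different electrophoretic mobility.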

[4] = molecular target: Protein farnesyl/geranylgeranyl transferase (Homo sapiens, UniProt P49354+P49356+P53609); assay: Inhibition of K-Ras processing, farnesylation and/or geranylgeranylation in human PSN1 cells; assay type: functional, cell-based; procedure, shortened: as §1
[5] = molecular target: T2, Geranylgeranyl transferase type I; assay: Inhibition of Rap1a protein geranylgeranylation in human PSN1 cells; assay type: functional, cell-based; procedure, shortened: as §1

| SMILES | IC50 [1] [nM] | IC50 [2] [nM] | EC50 [3] [nM] | EC50 [4] [nM] | EC50 [5] [nM] |
| --- | --- | --- | --- | --- | --- |
| CCC1(c2cccc(Oc3cc(Cc4cncn4C)ccc3C#N)c2)CCCCN(C)C1=O (stereo unspecified) | 0.6 | 10 |  |  |  |
| N#Cc1ccc(Cn2ccnc2)cc1Oc1cccc(C2CCCCNC2=O)c1 (stereo unspecified) | 41 | 1200 |  |  |  |
| CCC1(c2cccc(Oc3cc(Cc4cnc[nH]4)ccc3C#N)c2)CCCCN(C)C1=O (stereo unspecified) | 13 | 12 |  |  |  |
| CCC1(c2cccc(Oc3cc(C(=O)c4cncn4C)ccc3C#N)c2)CCCCN(C)C1=O (stereo unspecified) | 1800 | 10000 |  |  |  |
| CC[C@@]1(c2cccc(Oc3cc(Cn4ccnc4)ccc3C#N)c2)CCCCN(C)C1=O | 1.4 | 5.8 |  |  |  |
| CC[C@]1(c2cccc(Oc3cc(Cn4ccnc4)ccc3C#N)c2)CCCCN(C)C1=O | 5.3 | 25 |  |  |  |
| CN1CCCC[C@@](CCC(F)(F)F)(c2cccc(Oc3cc([C@](C)(N)c4cncn4C)ccc3C#N)c2)C1=O | 0.19 | 2.5 | 3.1 | 207 | 47 |
| CN1CCCCC(c2cccc(Oc3cc(Cn4ccnc4)ccc3C#N)c2)C1=O (stereo unspecified) | 61 | 560 |  |  |  |
| CN1CCCC[C@@H](c2cccc(Oc3cc([C@](C)(N)c4cncn4C)ccc3C#N)c2)C1=O | 11 | 92 |  |  |  |
| CCC1(c2cccc(Oc3cc(Cn4ccnc4)ccc3C#N)c2)CCCCNC1 (stereo unspecified) | 100 | 280 |  |  |  |
| CCC1(c2cccc(Oc3cc(Cn4ccnc4)ccc3C#N)c2)CCCCNC1=O (stereo unspecified) | 1.3 | 20 |  |  |  |
| CCC1(c2cccc(Oc3cc(C(N)c4cncn4C)ccc3C#N)c2)CCCCN(C)C1=O (stereo unspecified) | 0.19 | 8 |  |  |  |
| CCC1(c2cccc(Oc3cc(Cn4ccnc4)ccc3C#N)c2)CCCCN(C(C)=O)C1 (stereo unspecified) | 1.9 | 8.9 |  |  |  |
| CCC1(c2cccc(Oc3cc(C(O)c4cncn4C)ccc3C#N)c2)CCCCN(C)C1=O (stereo unspecified) | 2 | 17 |  |  |  |
| CCC1(c2cccc(Oc3cc(Cn4ccnc4)ccc3C#N)c2)CCCCN(C)C1=O (racemic) | 3 | 7.2 |  |  |  |

The next lines start with the values.

| IC50 [1] [nM] | IC50 [2] [nM] | EC50 [3] [nM] | EC50 [4] [nM] | EC50 [5] [nM] | SMILES |
| --- | --- | --- | --- | --- | --- |
| 0.38 | 5.1 |  |  |  | CCC1(c2cccc(Oc3cc(C(C)(N)c4cncn4C)ccc3C#N)c2)CCCCN(C)C1=O (stereo unspecified) |
|  | 3.6 | 2.1 | 340 | 470 | CC[C@@]1(c2cccc(Oc3cc([C@](C)(N)c4cncn4C)ccc3C#N)c2)CCCCN(C)C1=O |
| 0.46 | 2.9 | 0.9 | 100 | 220 | CCC[C@@]1(c2cccc(Oc3cc([C@](C)(N)c4cncn4C)ccc3C#N)c2)CCCCN(C)C1=O |
| 1.2 | 13 |  |  |  | CCC1(c2cccc(Oc3cc(C(C)(O)c4cncn4C)ccc3C#N)c2)CCCCN(C)C1=O (stereo unspecified) |
| 0.18 | 0.81 | 11 | 1290 | > 1000 | CN1CCCC[C@@](CCC2CC2)(c2cccc(Oc3cc([C@](C)(N)c4cncn4C)ccc3C#N)c2)C1=O |
| 0.41 | 30 | 26 | 3730 | 3990 | CN1CCCC[C@@](C)(c2cccc(Oc3cc([C@](C)(N)c4cncn4C)ccc3C#N)c2)C1=O |
| 7.6 | 54 | 120 | 8000 | 3200 | CC[C@]1(c2cccc(Oc3cc([C@@](C)(N)c4cncn4C)ccc3C#N)c2)CCCCN(C)C1=O |
| 0.3 | 2.1 | 1.5 | 220 | 87 | CN1CCCC[C@@](CC2CC2)(c2cccc(Oc3cc([C@](C)(N)c4cncn4C)ccc3C#N)c2)C1=O |
| 0.12 | 1.4 | 4 | 320 | 250 | CCCC[C@@]1(c2cccc(Oc3cc([C@](C)(N)c4cncn4C)ccc3C#N)c2)CCCCN(C)C1=O |
| 1.5 | 4.5 | 11 | 1900 | 720 | CC[C@]1(c2cccc(Oc3cc([C@](C)(N)c4cncn4C)ccc3C#N)c2)CCCCN(C)C1=O (stereo in doubt) |
| 0.36 | 13 | 6 | 230 | 140 | CC[C@@]1(c2cccc(Oc3cc([C@@](C)(N)c4cncn4C)ccc3C#N)c2)CCCCN(C)C1=O (stereo in doubt) |
